Screening results from PubChem BioAssay.
Furin inhibitor: inhibitors of human furin. P09958. purified furin, fluorogenic substrate cleavage. inhibition, % at 20 µM or 30 µM. 220,000 tested, 0.061% active. AID 463115; in the data active means inhibition above about 25%
FXIa inh 1536: inhibitors of human coagulation factor XIa | P03951 | purified FXIa, Boc-Glu-Ala-Arg-AMC fluorogenic substrate | inhibition, % at 5 µM | 220,000 tested, 0.14% active;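 active means inhibition of at least 40%; inactive means inhibition below 40%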;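 further: fluorescence of freed AMC excited at 355 nm; 0% = enzyme without compound and 100% = no enzyme blank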
Target sequence (P03951 19-387 limits assumed): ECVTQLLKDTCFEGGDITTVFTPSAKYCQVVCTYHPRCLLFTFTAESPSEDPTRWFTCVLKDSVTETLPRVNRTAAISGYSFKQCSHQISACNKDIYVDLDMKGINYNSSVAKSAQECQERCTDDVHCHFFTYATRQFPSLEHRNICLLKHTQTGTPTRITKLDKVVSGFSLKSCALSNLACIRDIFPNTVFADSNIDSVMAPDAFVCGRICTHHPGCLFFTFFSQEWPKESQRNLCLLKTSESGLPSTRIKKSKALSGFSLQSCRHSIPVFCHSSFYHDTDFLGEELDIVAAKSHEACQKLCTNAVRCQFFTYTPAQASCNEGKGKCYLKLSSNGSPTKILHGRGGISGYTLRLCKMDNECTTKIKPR
Target sequence (P03951 388-625 limits assumed): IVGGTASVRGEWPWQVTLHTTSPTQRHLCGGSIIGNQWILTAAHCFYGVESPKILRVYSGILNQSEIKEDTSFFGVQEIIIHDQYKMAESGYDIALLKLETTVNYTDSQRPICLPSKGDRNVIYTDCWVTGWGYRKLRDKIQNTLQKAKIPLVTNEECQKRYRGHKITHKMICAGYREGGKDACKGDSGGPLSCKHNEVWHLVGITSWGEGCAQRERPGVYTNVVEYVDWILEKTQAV
m-calpain inh: calpain II (pig) inhibition; purified calpain II, fluorogenic peptide substrate, 30 min; inhibition, % at 16 µM; 220,000 tested, 0.37% active; AID 1236;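 active means inhibition above about 50%, limit read from the data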
KLK5 inh: inhibitors of human kallikrein 5; 210,000 tested, 0.59% active; Q9Y337; AID 873; recombinant hK5, fluorogenic AMC substrate cleavage; inhibition, % at 5 µM;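 active means inhibition of 40% or more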;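 further: 0% = enzyme controls without compound and 100% = no-enzyme blanks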
thrombin 1536: inhibitors of human thrombin; alpha-thrombin, Boc-VPR-AMC fluorogenic substrate cleavage; inhibition, % at 5 µM; 220,000 tested, 0.26% active; P00734;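 active means inhibition at or above 40%; inactive means inhibition below 40%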;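 further: 0% = enzyme with no compound and 100% = wells without enzyme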
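System – human alpha-thrombin protein · Reagent – Boc-VPR-AMC substrate, 15 µM final · Compound – 5 µM single dose in 0.2% DMSO · Schedule – reaction at room temperature · Technique – AMC fluorescence at 355 nm excitation and 460 nm emission · Read-out basis – % inhibition relative to enzyme controls and enzyme-free blanks · Control set – no-compound enzyme wells and no-enzyme blanks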
FXIIa inh: factor XIIa (human) inhibition; P00748; purified FXIIa, Boc-QGR-AMC fluorogenic substrate, 2 h; inhibition, % at 5 µM; 220,000 tested, 0.3% active; AID 800; in the data active means inhibition above about 40%;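 further: 0% = enzyme with no compound and 100% = blank without enzyme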
* marks the source's active call; other numbers are inactive results. Shown are actives, neighbours in structure and some others; about 1.4% of the full set was active somewhere.

Screening Cc1ccc(-c2nc(N)sc2-c2ccc(C)cc2)cc1 returned Furin inhibitor -12.4, FXIa inh 1536 1.9, m-calpain inh 61.6*, KLK5 inh 0.1, thrombin 1536 -5.5 and FXIIa inh 8.3.
`COC(=O)CSc1nnc(-c2ccccc2OC)n1-c1ccc(C)cc1` gave Furin inhibitor 4.3, FXIa inh 1536 7.4, m-calpain inh 9.7, KLK5 inh 42.9*, thrombin 1536 46.3* and FXIIa inh 29.8.
For Cc1ccc(NCc2nnc(SCC(=O)N(Cc3ccccc3)C(C)(C)C)o2)c(C)c1 the results were Furin inhibitor -10.5, FXIa inh 1536 -6.9, m-calpain inh 60.2*, KLK5 inh 2.0, thrombin 1536 -4.7 and FXIIa inh -5.1.
Cc1[nH]c(=S)c(C#N)c(C)c1Cc1ccc(Cl)cc1Cl was read as Furin inhibitor -36.5, FXIa inh 1536 11.3, m-calpain inh 30.8, KLK5 inh 3.5, thrombin 1536 1.9 and FXIIa inh 5.1.
O=C(NC(=S)N1CCCc2ccccc21)c1ccco1 was read as Furin inhibitor -14.6, FXIa inh 1536 -4.1, m-calpain inh 27.0, KLK5 inh -5.2, thrombin 1536 -11.7 and FXIIa inh 0.0.
Screening CCCc1nnc(SCC(=O)N2CCCCC2)n1CC1CCCO1 (centres undefined) returned Furin inhibitor -7.0, FXIa inh 1536 -0.1, m-calpain inh 14.4, KLK5 inh 56.8*, thrombin 1536 17.4 and FXIIa inh 21.0.
Screening S=c1[nH]nc(CSCc2ccccc2Cl)n1C1CCCCC1 returned Furin inhibitor 0.5, FXIa inh 1536 -3.5, m-calpain inh 65.2*, KLK5 inh -26.0, thrombin 1536 -2.0 and FXIIa inh -8.2.
Cc1cc(C(=O)Nc2ccon2)c(C)o1 was read as Furin inhibitor -34.8, FXIa inh 1536 -3.5, m-calpain inh -15.7, KLK5 inh -18.0, thrombin 1536 -1.4 and FXIIa inh -0.1.
For CCc1ccc(-c2nc(CN3CCC(C(=O)N4CCN(c5ccccc5)CC4)CC3)c(C)o2)cc1 the results were Furin inhibitor -4.0, FXIa inh 1536 -8.2, m-calpain inh -23.1, KLK5 inh -19.5, thrombin 1536 -4.2 and FXIIa inh -1.5.
`CC1CC(C)CN(S(=O)(=O)c2ccc3c(c2)oc(=O)n3CC(=O)NCc2cccnc2)C1` (centres undefined) gave Furin inhibitor -22.4, FXIa inh 1536 -1.9, m-calpain inh -33.5, KLK5 inh -1.2, thrombin 1536 -1.8 and FXIIa inh 7.3.
O=[N+]([O-])c1ccc(N2CCN(C(=S)Nc3cccc(F)c3)CC2)cc1 was read as Furin inhibitor -16.2, FXIa inh 1536 -0.7, m-calpain inh -13.6, KLK5 inh -4.9, thrombin 1536 1.2 and FXIIa inh 6.1.
Screening COC(=O)C1=C(C(=O)c2ccccc2)C(c2ccc(OC)c(OC)c2)Nc2nnnn21 (centres undefined) returned Furin inhibitor -17.6, FXIa inh 1536 0.4, m-calpain inh -10.1, KLK5 inh 0.0, thrombin 1536 5.3 and FXIIa inh 14.1.
`COc1ccc(-c2ccc(C#N)c(SCC(=O)NC3CC3)n2)cc1OC` gave Furin inhibitor -41.0, FXIa inh 1536 -15.2, m-calpain inh -184.2, KLK5 inh -17.1, thrombin 1536 -14.6 and FXIIa inh -21.6.
For CC(C)CC(c1nnnn1Cc1ccco1)N1CCN(c2cccc(Cl)c2)CC1 (centres undefined) the results were Furin inhibitor -12.7, FXIa inh 1536 4.8, m-calpain inh 20.3, KLK5 inh 4.1, thrombin 1536 3.3 and FXIIa inh 13.7.
Screening Cc1nc(NCCc2ccc(F)cc2)c(C#N)c(C)c1[N+](=O)[O-] returned Furin inhibitor -16.3, FXIa inh 1536 -1.8, m-calpain inh -12.8, KLK5 inh -8.0, thrombin 1536 -13.0 and FXIIa inh 4.4.
`CCOc1ccc(S(=O)(=O)n2ccc(C)n2)c2ccccc12` gave Furin inhibitor -15.5, FXIa inh 1536 6.0, m-calpain inh 26.1, KLK5 inh 49.3*, thrombin 1536 16.1 and FXIIa inh 15.7.
Screening COC(=O)C(Nc1ccccc1Cl)(c1cc(C)c(O)c(C)c1)C(F)(F)F (centres undefined) returned Furin inhibitor 1.8, FXIa inh 1536 -0.3, m-calpain inh 51.5*, KLK5 inh -16.5, thrombin 1536 -5.0 and FXIIa inh -2.8.
